Activity calls are given as the source filed them. No cut-off for these calls is given here.
Tests used:
[1] = target: T1, DNA topoisomerase 1 (Homo sapiens) (UniProt P11387); experiment: Inhibition of human topoisomerase 1 assessed as decrease in pBR322 mobility on agarose gel at 10 uM by electrophoresis
T1 sequence (whole entry): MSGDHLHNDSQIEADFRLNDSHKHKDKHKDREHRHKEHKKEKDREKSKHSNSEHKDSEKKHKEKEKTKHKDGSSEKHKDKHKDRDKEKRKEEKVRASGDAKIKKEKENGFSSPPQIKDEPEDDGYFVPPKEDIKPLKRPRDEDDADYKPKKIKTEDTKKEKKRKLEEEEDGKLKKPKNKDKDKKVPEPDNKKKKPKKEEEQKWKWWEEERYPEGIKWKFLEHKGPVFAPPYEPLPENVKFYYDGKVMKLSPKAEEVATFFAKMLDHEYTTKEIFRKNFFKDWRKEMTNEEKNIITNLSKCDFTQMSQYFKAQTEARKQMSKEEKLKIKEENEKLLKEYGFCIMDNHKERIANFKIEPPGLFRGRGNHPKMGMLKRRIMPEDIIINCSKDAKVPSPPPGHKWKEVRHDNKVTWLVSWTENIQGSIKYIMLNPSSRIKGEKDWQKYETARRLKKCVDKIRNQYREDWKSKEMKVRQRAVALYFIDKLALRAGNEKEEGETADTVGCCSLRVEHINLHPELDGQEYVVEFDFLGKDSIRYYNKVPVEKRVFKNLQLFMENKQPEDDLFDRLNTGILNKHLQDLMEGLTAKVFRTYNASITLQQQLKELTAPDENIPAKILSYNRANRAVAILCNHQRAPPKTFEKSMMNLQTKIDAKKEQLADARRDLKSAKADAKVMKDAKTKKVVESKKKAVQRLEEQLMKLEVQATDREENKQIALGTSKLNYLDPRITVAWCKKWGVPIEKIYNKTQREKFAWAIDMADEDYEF
Summary of the method: (§1)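 Enzyme preincubated with compound before DNA addition; reaction run 30 min at 37 °C and stopped with SDS. Products resolved on 1% agarose, stained with ethidium bromide, quantified by densitometry.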

Homo sapiens = species on record: Homo sapiens; experiment: Inhibition of human topoisomerase 2 assessed as decrease in pBR322 mobility on agarose gel at 10 uM by electrophoresis; summary of the method: as §1
[2] = Inhibition of human topoisomerase 2 assessed as decrease in pBR322 mobility on agarose gel by electrophoresis; summary of the method: as §1
HeLa [3] = experiment: Cytotoxicity against human HeLa cells after 48 hrs by MTT assay; type: functional
Summary of the method: (§2)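 Cells grown in DMEM with 10% FBS at 37 °C and 5% CO2, seeded at 5 × 10^3 per well and allowed 24 h before drug. Serial dilutions from DMSO stocks applied for 48 h. MTT (2 mg/mL in PBS) added for 2 h, formazan dissolved in DMSO, absorbance read at 570 nm. GI50 interpolated by linear regression from at least three points in the 20-80% range; three independent experiments.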

[4] = Cytotoxicity against human BT-483 cells after 48 hrs by MTT assay; type: functional; settings: BT-483, 48 h; summary of the method: as §2
[5] = Cytotoxicity against human Detroit 551 cells after 48 hrs by MTT assay; type: cell-based; summary of the method: as §2
DNA topoisomerase 1 = target: T2, DNA topoisomerase 1 (Homo sapiens, UniProt P11387); experiment: Inhibition of human topoisomerase 1 assessed as decrease in pBR322 mobility on agarose gel by electrophoresis; summary of the method: as §1
T2 sequence (P11387 whole entry): T1 sequence (whole entry)

SAS [6] = experiment: Cytotoxicity against human SAS cells after 48 hrs by MTT assay; type: functional; summary of the method: as §2
A549 = experiment: Cytotoxicity against human A549 cells after 48 hrs by MTT assay; type: functional; settings: A549, 48 h; summary of the method: as §2
PC-3 = experiment: Cytotoxicity against human PC3 cells after 48 hrs by MTT assay; type: functional; settings: PC-3, 48 h; summary of the method: as §2
[7] = Cytotoxicity against human SKHep cells after 48 hrs by MTT assay; type: functional; summary of the method: as §2
HeLa [8] = experiment: Selectivity index, ratio of IC50 for human Detroit 551 cells to IC50 for human HeLa cells; type: functional
SAS [9] = experiment: Selectivity index, ratio of IC50 for human Detroit 551 cells to IC50 for human SAS cells; type: functional
Detroit 551 [10] = experiment: Selectivity index, ratio of IC50 for human Detroit 551 cells to IC50 for human A549 cells; type: functional
Detroit 551 [11] = experiment: Selectivity index, ratio of IC50 for human Detroit 551 cells to IC50 for human PC3 cells; type: functional
Detroit 551 [12] = experiment: Selectivity index, ratio of IC50 for human Detroit 551 cells to IC50 for human SKHep cells; type: functional
Detroit 551 [13] = experiment: Selectivity index, ratio of IC50 for human Detroit 551 cells to IC50 for human BT-483 cells; type: functional
Nucleic Acid = experiment: Binding affinity to pBR322; type: nucleic-acid assay; settings: Escherichia coli

For COc1cccc2c1C(=O)c1c(O)c3c(c(O)c1C2=O)C[C@@](O)(C(=O)CO)C[C@@H]3O[C@H]1C[C@H](N)[C@H](O)[C@H](C)O1 [DOXORUBICIN], the inhibition [1] was 35%, the inhibition (Homo sapiens) was 85% and the IC50 [2] was 1.9 µM.
CC[C@@]1(O)C(=O)OCc2c1cc1n(c2=O)Cc2cc3ccccc3nc2-1 [CAMPTOTHECIN] showed a GI50 (HeLa [3]; read-out: GI50) of 0.08 µM, a GI50 [4] of 1.03 µM and a GI50 at 48 h [5] of 0.99 µM. The inhibition (Homo sapiens) was 0% and the IC50 [2] was greater than 100 µM.
In the case of COc1ccc2c(c1)/C(=N\OCCCN(C)C)c1c-2c(=O)[nH]c2ccccc12, the GI50 at 48 h [5] is reported as 2.09 µM and the IC50 (DNA topoisomerase 1) is reported as greater than 100 µM.
Molecule COc1ccc2c(c1)/C(=N\OCCN1CCCCC1)c1c-2c(O)nc2ccccc12 has a GI50 (HeLa [3]; read-out: GI50) of 0.84 µM, a GI50 (HeLa [3]; read-out: pGI50 (converted)) of 0.832 µM and a GI50 (SAS [6]) of 5.39 µM. It also gave a GI50 (A549) of 6.95 µM, a GI50 (PC-3) of 5.74 µM and a GI50 [7] of 4.28 µM. For the same molecule, the GI50 [4] was 1.59 µM, the RatioGI50 (HeLa [8]) was 8.93 and the RatioGI50 (SAS [9]) was 1.39. It also gave a RatioGI50 (Detroit 551 [10]) of 1.08, a RatioGI50 (Detroit 551 [11]) of 1.31 and a RatioGI50 (Detroit 551 [12]) of 1.75. The RatioGI50 (Detroit 551 [13]) was 4.72, the Activity (Nucleic Acid) was “Active” and the inhibition [1] was 0%. For the same molecule, the inhibition (Homo sapiens) was 0% and the IC50 [2] was greater than 100 µM.
COc1ccc2c(c1)/C(=N\OCCN1CCOCC1)c1c-2c(N2CCNCC2)nc2ccccc12 gave a GI50 (HeLa [3]; read-out: GI50) of 0.78 µM, a GI50 (HeLa [3]; read-out: pGI50 (converted)) of 0.776 µM and a GI50 (SAS [6]) of 6.93 µM. It also gave a GI50 (A549) of 2.2 µM, a GI50 (PC-3) of 6.47 µM and a GI50 [7] of 0.98 µM. The GI50 [4] was 3.75 µM, the GI50 at 48 h [5] was 2.6 µM and the RatioGI50 (HeLa [8]) was 3.33. The RatioGI50 (SAS [9]) was 0.38, the RatioGI50 (Detroit 551 [10]) was 1.18 and the RatioGI50 (Detroit 551 [11]) was 0.4. It also gave a RatioGI50 (Detroit 551 [12]) of 2.65, a RatioGI50 (Detroit 551 [13]) of 0.69 and an inhibition [1] of 40%. For the same molecule, the IC50 (DNA topoisomerase 1) was 13 µM, the inhibition (Homo sapiens) was 100% and the IC50 [2] was 5.97 µM.
COc1ccc2c(c1)/C(=N\OCCN1CCCCC1)c1c-2c(=O)[nH]c2ccccc12 showed a GI50 at 48 h [5] of 7.5 µM and an IC50 (DNA topoisomerase 1) greater than 100 µM.
With COc1ccc2c(c1)/C(=N\O)c1c-2cnc2ccccc12 the GI50 (HeLa [3]; read-out: GI50) was 11.4 µM, the GI50 (HeLa [3]; read-out: pGI50 (converted)) was 11.5 µM and the GI50 (SAS [6]) was greater than 30 µM. It also gave a GI50 (A549) greater than 30 µM, a GI50 (PC-3) greater than 30 µM and a GI50 [7] of 8.42 µM. For the same molecule, the GI50 [4] was greater than 30 µM.
COc1ccc2c(c1)/C(=N\O)c1c-2c(N2CCNCC2)nc2ccccc12 showed a GI50 (HeLa [3]; read-out: pGI50 (converted)) of 2.34 µM.
With COc1ccc2c(c1)C(=O)c1c-2cnc2ccccc12 the GI50 (HeLa [3]; read-out: GI50) was 17.2 µM, the GI50 (HeLa [3]; read-out: pGI50 (converted)) was 17.4 µM and the GI50 (SAS [6]) was greater than 30 µM. The GI50 (A549) was 13.5 µM, the GI50 (PC-3) was greater than 30 µM and the GI50 [7] was greater than 30 µM. The GI50 [4] was greater than 30 µM, the inhibition [1] was 0% and the IC50 (DNA topoisomerase 1) was greater than 100 µM. For the same molecule, the inhibition (Homo sapiens) was 0% and the IC50 [2] was greater than 100 µM.
Work on COc1ccc2c(c1)/C(=N\OCCN1CCOCC1)c1c-2cnc2ccccc12 yielded a GI50 (HeLa [3]; read-out: GI50) of 16.9 µM, a GI50 (HeLa [3]; read-out: pGI50 (converted)) of 17 µM and a GI50 (SAS [6]) of 15.7 µM. It also gave a GI50 (A549) of 28.2 µM, a GI50 (PC-3) of 7.81 µM and a GI50 [7] of 20.8 µM. For the same molecule, the GI50 [4] was 10.2 µM, the inhibition [1] was 0% and the IC50 (DNA topoisomerase 1) was greater than 100 µM. The inhibition (Homo sapiens) was 0% and the IC50 [2] was greater than 100 µM.
In the case of COc1ccc2c(c1)/C(=N\OCCN1CCOCC1)c1c-2c(O)nc2ccccc12, the GI50 (HeLa [3]; read-out: GI50) is reported as 5.02 µM, the GI50 (HeLa [3]; read-out: pGI50 (converted)) is reported as 5.01 µM and the GI50 (SAS [6]) is reported as 16.5 µM. It also gave a GI50 (A549) greater than 30 µM, a GI50 (PC-3) of 13.6 µM and a GI50 [7] of 10.4 µM. The GI50 [4] was 6.04 µM, the inhibition [1] was 0% and the IC50 (DNA topoisomerase 1) was greater than 100 µM. It also gave an inhibition (Homo sapiens) of 0% and an IC50 [2] greater than 100 µM.
With COc1ccc2c(c1)/C(=N\OCCCN(C)C)c1c-2cnc2ccccc12 the GI50 (HeLa [3]; read-out: GI50) was 1.11 µM, the GI50 (HeLa [3]; read-out: pGI50 (converted)) was 1.12 µM and the GI50 (SAS [6]) was 6.1 µM. The GI50 (A549) was 1.83 µM, the GI50 (PC-3) was 5.65 µM and the GI50 [7] was 1.07 µM. It also gave a GI50 [4] of 0.93 µM, a GI50 at 48 h [5] of 3.45 µM and a RatioGI50 (HeLa [8]) of 3.11. It also gave a RatioGI50 (SAS [9]) of 0.57, a RatioGI50 (Detroit 551 [10]) of 1.89 and a RatioGI50 (Detroit 551 [11]) of 0.61. The RatioGI50 (Detroit 551 [12]) was 3.22, the RatioGI50 (Detroit 551 [13]) was 3.71 and the inhibition [1] was 5%. It also gave an IC50 (DNA topoisomerase 1) of 40 µM, an inhibition (Homo sapiens) of 75% and an IC50 [2] of 13.2 µM.

— ChEMBL document CHEMBL1240482, “Synthesis and antiproliferative evaluation of certain indeno[1,2-c]quinoline derivatives. Part 2” (J Med Chem, 2010)
